Assay outcomes: PubChem, Sanford-Burnham Center for Chemical Genomics
Diaph inh CS: diaphorase inhibitors and chemical oxidizers, primary screen, counter-screen for diaphorase-coupled primary assays, biochemical, uHTS, resorufin fluorescence; inhibition, % at 20 µM; diaphorase resazurin-to-resorufin fluorescence, NADH, 16 min; bacterial (C. kluyveri) enzyme, not human; 190,000 compounds, 0.69% hits;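 active = primary screen inhibition at 20 µM above a set limit, cut at about 50% in these data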
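Benchmarks: positive control wells lacking NADH, neutral wells with DMSO only. System: bacterial diaphorase enzyme (C. kluyveri). Input: 0.14 U/mL diaphorase, enzyme working solution. Detection: resorufin fluorescence, excitation 544 nm, emission 590 nm. Times: 16-min room-temperature incubation before reading.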
PMI act: activators of human PMI, primary screen, biochemical, fluorescence intensity, near-Km mannose 6-phosphate. Mannose-6-phosphate isomerase (Homo sapiens), P34949. purified human PMI, coupled resazurin fluorescence, 20 min; stronger effect = higher value; 1 = vehicle control, 0 substrate-free wells. activation factor at 20 µM. 190,000 compounds, 0.005% hits;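 active = activation factor of 2 or more at 20 µM, relative to plate controls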
Target sequence (P34949 whole entry, looked up): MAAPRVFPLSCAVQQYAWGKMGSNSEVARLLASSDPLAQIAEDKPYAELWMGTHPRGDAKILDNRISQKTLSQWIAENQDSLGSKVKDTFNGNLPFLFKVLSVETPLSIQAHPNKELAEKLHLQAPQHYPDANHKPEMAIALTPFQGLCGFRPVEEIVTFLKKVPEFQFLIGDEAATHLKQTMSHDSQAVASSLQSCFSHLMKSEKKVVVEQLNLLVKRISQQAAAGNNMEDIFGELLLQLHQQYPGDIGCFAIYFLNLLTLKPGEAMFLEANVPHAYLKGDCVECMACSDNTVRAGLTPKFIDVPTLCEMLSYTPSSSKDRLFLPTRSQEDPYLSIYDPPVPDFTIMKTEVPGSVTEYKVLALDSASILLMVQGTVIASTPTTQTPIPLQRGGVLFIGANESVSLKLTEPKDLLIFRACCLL
G6PDH CS: L. mesenteroides G6PDH inhibitors, counter-screen for G6PDH-coupled screening assays, biochemical, Leuconostoc mesenteroides enzyme; AID 1020, 2008; inhibition, % at 5 µM; 200,000 compounds, 0.12% hits; glucose-6-phosphate dehydrogenase [Leuconostoc mesenteroides]; Purified L. mesenteroides G6PDH, diaphorase/resazurin coupled fluorescence, 45 min; in the data active = inhibition above about 50%
PMI act satM6P: human PMI activators, high substrate, primary screen, biochemical, fluorescence intensity, near-saturating mannose 6-phosphate; coupled PMI enzyme assay, resazurin fluorescence, 20 min; stronger effect = higher value; 1 = untreated enzyme, 0 = substrate-free blank; activation factor at 20 µM; 190,000 compounds, 0.34% hits; AID 1216, 2008;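 active = activation factor of 2 or more at 20 µM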
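Material: human phosphomannose isomerase with PGI, G6PDH, diaphorase coupling enzymes / Reagent: Man-6-P substrate 1.0 mM / Dosing: single compound dose of 20 µM, 1% DMSO final / Incubation: enzyme reaction with compound 20 min at room temperature / Signal: resorufin fluorescence (Ex 544/Em 590 nm) from resazurin via diaphorase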
Diaph act CS: compounds boosting diaphorase resazurin reduction – biochemical, uHTS, resorufin fluorescence, counter-screen for diaphorase-coupled primary assays, primary screen. 190,000 compounds, 0.005% hits. activation factor at 20 µM. Diaphorase/resazurin coupled assay, 16 min; stronger effect = higher value; 1 = vehicle wells, 0 = NADH-free wells;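 active = diaphorase activity raised at least twofold by the compound at 20 µM; inactive = activation factor below 2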
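Test system: Clostridium kluyveri diaphorase, purified enzyme. Buffer or medium: 50 mM HEPES pH 7.4 buffer plus MgCl2 and Tween 20. Also added: 0.114 mM NADH and 0.1 mM resazurin, final amounts. Dosing: compound 20 µM once, DMSO 1%. Schedule: 16 min enzyme reaction, ambient temperature. Detection: fluorescence of resorufin, 544 nm excitation, 590 nm emission.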
Of the large screens only hits and unclear results are named; the others gave an inactive call. Hits are enriched below; roughly 1.1% of the tested compounds scored in any of these assays.

CN1c2cccc3cccc(c23)N(C)C1(C)C	Diaph inh CS 51.9
CC(=O)Nc1ccc(S(=O)(=O)n2cnc3ccccc32)cc1	none
CC(C)S(=O)(=O)C1=NSC2=NC(=O)/C(=C\c3ccc(-c4ccccc4)o3)C(=N)N21	none
Cc1ccc(S(=O)(=O)/N=C2\C(=O)c3ccccc3C([O-])=C2n2cc[n+](CCC(C)C)c2)cc1	G6PDH CS 53
O=C(O)c1ccccc1C(=O)NNc1ccc(F)cc1F	PMI act satM6P 2.5
CCc1ccc(N2C(=O)Cc3c2nc(N)c(C#N)c3N)cc1	none
O=C(O)c1ccccc1C(=O)NNc1ccc(Cl)cc1	PMI act satM6P 2.4
O=C(OCC(=O)N1c2ccccc2Sc2ccccc21)c1ccc[n+]([O-])c1	none
N#Cc1c(N)nc2c3c(sc(=N)c2c1N)NC(=O)CC3c1c(F)cccc1Cl (stereo not given)	Diaph inh CS 52.8
O=C(/C=C/c1ccccc1)NNC(=O)c1cccc(Cl)c1	none
CCOc1ccc(-c2nnc3ccc(SC(C)C)nn23)cc1	Diaph inh CS 60.1
COc1cc(/C=C2/SC(=S)NC2=O)ccc1OS(=O)(=O)c1ccc(C)cc1	Diaph inh CS 50.0
CCOC(=O)c1c(C)[nH]c(-c2csc(N)n2)c1C	PMI act satM6P 2
CC(C)N1CC=C2C(C#N)=C(N)C(C#N)(C#N)[C@H](c3ccoc3)[C@H]2C1	Diaph inh CS 61.8
Cc1cc(C(=O)N=Nc2c(O)n(C(C)C)c3ccccc23)n[nH]1	Diaph inh CS 54.0
COc1cc2c(C#N)c(N3CCOCC3)nc(N)c2c(N)n1	none
COc1ccc(Br)cc1C(=O)Nc1ccc(C(=O)O)cc1	Diaph inh CS 92
CCOC(=O)c1ccc(N2N=C(C)/C(=C/C=C/c3ccco3)C2=O)cc1	none
COc1cccc2c(=O)c3cccc(N)c3[nH]c12	Diaph inh CS 85.9
S=C(N=Nc1ccccc1)NNc1ccccc1	PMI act satM6P 2.7
Cc1cc(NC(=O)C2CCN(S(=O)(=O)c3cnc[nH]3)CC2)ccc1Br	none
CCc1cc[n+](C2=C([O-])c3ccccc3C(=O)/C2=N\S(=O)(=O)c2cccs2)cc1	G6PDH CS 50.8
O=C(OCC(=O)N1CCCC1)c1c2c(nc3ccccc13)CCCCC2	none
Cc1c(CN2CCC(CO)(CCOc3ccccc3)CC2)c(=O)n(-c2ccccc2)n1C	none
O=C(COc1cccc(NC(=O)c2cccc([N+](=O)[O-])c2)c1)c1ccc(Br)cc1	none
COc1ccc(OCc2nc3c4cc(OC)c(OC)cc4nc(=S)n3[nH]2)cc1	Diaph inh CS 92
CCOc1ccc(NC(=S)NN(C)C(=S)Nc2ccc(OCC)cc2)cc1	none
Cc1ccc(O)c(CNc2cccc3cccnc23)c1	none
CCn1c2ccccc2c2nc3ccccc3nc21	none
N=C1/C(=C\c2ccc(-c3cc(Cl)cc(Cl)c3)o2)C(=O)N=C2SC=C(c3ccccc3)N12	none
Cc1ccc(SCc2cc(=O)[nH]c(Nc3nc(C)c4ccc(C)cc4n3)n2)cc1	PMI act satM6P 2
OCCCNC(=S)Nc1ccc2nccnc2c1	none
Cc1cc(C2=NNC(=Nc3ccccc3)SC2)c(C)n1C	PMI act satM6P 2
O=C(CNc1cccc2ccccc12)N/N=C/c1ccc(C(=O)O)cc1	none
Cc1cccnc1NCc1ccc(O)c2ncccc12	Diaph inh CS 77.2
O=C1C2CC=C(Cl)CC2C(=O)N1CCC[n+]1cccc2ccccc21 (stereo not given)	none
O=[N+]([O-])c1cc(C(F)(F)F)cc([N+](=O)[O-])c1N1CCCNCC1	none
O=C(COC(=O)/C=C/c1ccco1)Nc1ccc(F)cc1Cl	none
N=C1C=CC=C2C1=NC1(CCCCC1)N2O	Diaph inh CS 64.1
c1ccc(C(c2ccccc2)c2noc(CN3CCC(c4ccncc4)CC3)n2)cc1	none
Cc1ccc(OS(=O)(=O)c2cn(C)c(=O)n(C)c2=O)cc1C	none
CC(=O)Oc1cc2oc(=O)cc(C)c2cc1OC(C)=O	Diaph inh CS 52.3
CC(C)CCn1nnnc1CN1CCN(c2ccccc2)CC1	none
COc1cccc2cc(-c3ccnc(=S)[nH]3)oc12	Diaph inh CS 58
O=C(NC1CCCCC1)c1ccc(CNc2nc(=S)[nH]c3ccccc23)cc1	none
CN1CC2(Cc3c1ccc1ccccc31)C(=O)OC(C)(C)OC2=O	Diaph inh CS 51
Cc1nc2sc(C(c3ccccc3)N3CCN(c4ccccc4F)CC3)c(O)n2n1 (stereo not given)	none
O=C(O)c1cccc(N/N=C/c2ccc(-c3ccccc3)cc2)c1	PMI act satM6P 2.7
